Results as given in ChEMBL document CHEMBL4257452, “A mini-library system to investigate non-essential residues of lipid-phosphatidylserine (PS) binding peptide-peptoid hybrid PPS1” (Medchemcomm, 2017).
Calls of active or inactive are those of the source. No cut-off for these calls is given here. Starred links: 1 amine or outer side, 2 acyl side, 3 side chain; linkers in the order of their positions; H or OH if unused. Positions of bridges follow the written chain, without caps; N, C: chain ends. Non-standard residues stand in square brackets, D forms with d. Residues, ends and D or L forms follow the SMILES beside them. Chains are numbered I, II in the order given. Gly(N-piperonyl) = O=C(O)CNCc1ccc2c(c1)OCO2; X5 = O=C(CN(c1ccc2c(c1)OCCO2)[*:1])[*:2]; N(4-MeOBn)Gly = COc1ccc(CNCC(=O)O)cc1; X11 = Nc1ccc(CN(CC(=O)[*:2])[*:1])cc1; X3 = CC(c1ccccc1)N(CC(=O)[*:2])[*:1]; X9 = O=C(CN(CCOc1ccccc1)[*:1])[*:2]; X8 = O=C(CN(CC1CCNCC1)[*:1])[*:2]; Nrpe = C[C@@H](NCC(=O)O)c1ccccc1; X10 = CCC(C)CN(CC(=O)[*:2])[*:1]; NAllylGly = C=CCNCC(=O)O; Nlys = NCCCCNCC(=O)O; Nme = COCCNCC(=O)O

Key:
HCC4017 [1] = test: Cytotoxicity against human HCC4017 cells assessed as reduction in cell viability up to 100 uM after 24 hrs by calcein-AM dye based fluorescence assay; assay type: functional; settings: in the assay text read “up to 50 uM” for “up to 100 uM”
Method in brief: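 HCC4017 cells were seeded at 10 000 cells/well in triplicate, adhered overnight, and treated with a graded series of compounds for 24 h. Medium was replaced with PBS containing calcein AM (1 mM as printed) for 15 min at room temperature. Fluorescence emission was read at 520 nm.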

HCC4017 [2] = test: Cytotoxicity against human HCC4017 cells assessed as reduction in cell viability at 1 uM after 24 hrs by MTS assay; assay type: functional, cell-based
Method in brief: (§1)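 HCC4017 cells (RPMI, 5% FBS) and HBEC-3KT normal lung cells (KSFM with recombinant human EGF and bovine pituitary extract) were plated at 10 000 cells/well in triplicate and left to adhere overnight. They were exposed to 1 or 20 μM compound for 24 h. MTS reagent was then added for 2 h and absorbance read at 490 nm. Viability is % of untreated control wells.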

[3] = Cytotoxicity against human HBEC3-KT cells assessed as reduction in cell viability at 1 uM after 24 hrs by MTS assay; assay type: cell-based; method in brief: as §1
[4] = Cytotoxicity against human HBEC3-KT cells assessed as reduction in cell viability at 20 uM after 24 hrs by MTS assay; assay type: cell-based; method in brief: as §1
HCC4017 [5] = test: Cytotoxicity against human HCC4017 cells assessed as reduction in cell viability at 20 uM after 24 hrs by MTS assay; assay type: functional, cell-based; method in brief: as §1
HCC4017 [6] = test: Cytotoxicity against human HCC4017 cells assessed as reduction in cell viability after 24 hrs by MTS assay; assay type: functional, cell-based; settings: HCC4017, 24 h
Method in brief: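 HCC4017 lung cancer cells (RPMI, 5% FBS) were seeded at 10 000 cells/well in triplicate and adhered overnight. Purified compounds were given as a concentration gradient for 24 h. MTS reagent was added for 2 h and absorbance read at 490 nm. IC50 was taken from the viability curves.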

| Compound | Activity (HCC4017 [1]) | Activity (HCC4017 [2]) | Activity [3] | Activity [4] | Activity (HCC4017 [5]) | IC50 (HCC4017 [6]) |
| --- | --- | --- | --- | --- | --- | --- |
| C=CCNCC(=O)N(CCOC)CC(=O)N(CC=C)CC(=O)N(CCOC)CC(=O)N(CC=C)CC(=O)NCC(=O)NC(CCCCN)C(=O)NC(CCSC)C(=O)NCCCCC(NC(=O)C(CCSC)NC(=O)C(CCCCN)NC(=O)CNC(=O)CN(CC=C)C(=O)CN(CCOC)C(=O)CN(CC=C)C(=O)CN(CCOC)C(=O)CNCC=C)C(N)=O (stereo unspecified) (I: H-[NAllylGly][Nme][NAllylGly][Nme][NAllylGly]GKMK-NH2 / II: H-[NAllylGly][Nme][NAllylGly][Nme][NAllylGly]GKM; amide I:9-II:C; configuration not given here) | inactive | inactive | Non-Toxic | Non-Toxic | – | – |
| COc1ccc(CN(CC(=O)N(CCCCN)CC(=O)N[C@@H](CCCCN)C(=O)N[C@H](CCCCN)C(=O)N[C@@H](CCSC)C(=O)NCCCC[C@H](NC(=O)[C@H](CCSC)NC(=O)[C@@H](CCCCN)NC(=O)[C@H](CCCCN)NC(=O)CN(CCCCN)C(=O)CN(Cc2ccc(OC)cc2)C(=O)CN(C(=O)CN(Cc2ccc3c(c2)OCO3)C(=O)CN[C@H](C)c2ccccc2)[C@H](C)c2ccccc2)C(N)=O)C(=O)CN(C(=O)CN(Cc2ccc3c(c2)OCO3)C(=O)CN[C@H](C)c2ccccc2)[C@H](C)c2ccccc2)cc1 (I: H-[Nrpe][Gly(N-piperonyl)][Nrpe][N(4-MeOBn)Gly][Nlys]K[dK]MK-NH2 / II: H-[Nrpe][Gly(N-piperonyl)][Nrpe][N(4-MeOBn)Gly][Nlys]K[dK]M; amide I:9-II:C) | Active | inactive | Non-Toxic | Non-Toxic | Active | – |
| COc1ccc(CN(CC(=O)N(CC(=O)N[C@@H](CCCCN)C(=O)N[C@H](CCCCN)C(=O)N[C@@H](CCSC)C(=O)NCCCC[C@H](NC(=O)[C@H](CCSC)NC(=O)[C@@H](CCCCN)NC(=O)[C@H](CCCCN)NC(=O)CN(C(=O)CN(Cc2ccc(OC)cc2)C(=O)CN(C(=O)CN(Cc2ccc3c(c2)OCO3)C(=O)CN[C@H](C)c2ccccc2)[C@H](C)c2ccccc2)c2ccc3c(c2)OCCO3)C(N)=O)c2ccc3c(c2)OCCO3)C(=O)CN(C(=O)CN(Cc2ccc3c(c2)OCO3)C(=O)CN[C@H](C)c2ccccc2)[C@H](C)c2ccccc2)cc1 (I: H-[Nrpe][Gly(N-piperonyl)][Nrpe][N(4-MeOBn)Gly][X5]K[dK]MK-NH2 / II: H-[Nrpe][Gly(N-piperonyl)][Nrpe][N(4-MeOBn)Gly][X5]K[dK]M; amide I:9-II:C) | – | inactive | Non-Toxic | Non-Toxic | Active | – |
| COc1ccc(CN(CC(=O)NC(C(=O)NC(CCCCN)C(=O)NC(CCCCN)C(=O)NC(CCSC)C(=O)NCCCCC(NC(=O)C(CCSC)NC(=O)C(CCCCN)NC(=O)C(CCCCN)NC(=O)C(NC(=O)CN(Cc2ccc(OC)cc2)C(=O)CN(C(=O)CN(Cc2ccc3c(c2)OCO3)C(=O)CNC(C)c2ccccc2)C(C)c2ccccc2)C(C)O)C(N)=O)C(C)O)C(=O)CN(C(=O)CN(Cc2ccc3c(c2)OCO3)C(=O)CNC(C)c2ccccc2)C(C)c2ccccc2)cc1 (stereo unspecified) (I: H-[X3][Gly(N-piperonyl)][X3][N(4-MeOBn)Gly]TKKMK-NH2 / II: H-[X3][Gly(N-piperonyl)][X3][N(4-MeOBn)Gly]TKKM; amide I:9-II:C; configuration not given here) | – | – | – | – | Active | 14 µM |
| COc1ccc(CN(CC(=O)N(CCCCN)CC(=O)NC(CCCCN)C(=O)NC(CCCCN)C(=O)NCCCCC(NC(=O)C(CCCCN)NC(=O)C(CCCCN)NC(=O)CN(CCCCN)C(=O)CN(Cc2ccc(OC)cc2)C(=O)CN(C(=O)CN(Cc2ccc3c(c2)OCO3)C(=O)CNC(C)c2ccccc2)C(C)c2ccccc2)C(N)=O)C(=O)CN(C(=O)CN(Cc2ccc3c(c2)OCO3)C(=O)CNC(C)c2ccccc2)C(C)c2ccccc2)cc1 (stereo unspecified) (I: H-[X3][Gly(N-piperonyl)][X3][N(4-MeOBn)Gly][Nlys]KKK-NH2 / II: H-[X3][Gly(N-piperonyl)][X3][N(4-MeOBn)Gly][Nlys]KK; amide I:8-II:C; configuration not given here) | Active | – | – | – | Active | – |
| COc1ccc(CN(CC(=O)N(CC(=O)NC(CCCCN)C(=O)NC(CCCCN)C(=O)NC(CCSC)C(=O)NCCCCC(NC(=O)C(CCSC)NC(=O)C(CCCCN)NC(=O)C(CCCCN)NC(=O)CN(CC2CCNCC2)C(=O)CN(Cc2ccc(OC)cc2)C(=O)CN(C(=O)CN(Cc2ccc3c(c2)OCO3)C(=O)CNC(C)c2ccccc2)C(C)c2ccccc2)C(N)=O)CC2CCNCC2)C(=O)CN(C(=O)CN(Cc2ccc3c(c2)OCO3)C(=O)CNC(C)c2ccccc2)C(C)c2ccccc2)cc1 (stereo unspecified) (I: H-[X3][Gly(N-piperonyl)][X3][N(4-MeOBn)Gly][X8]KKMK-NH2 / II: H-[X3][Gly(N-piperonyl)][X3][N(4-MeOBn)Gly][X8]KKM; amide I:9-II:C; configuration not given here) | – | – | – | – | Active | – |
| COc1ccc(CN(CC(=O)N(CCOc2ccccc2)CC(=O)NC(CCCCN)C(=O)NC(CCCCN)C(=O)NC(CCSC)C(=O)NCCCCC(NC(=O)C(CCSC)NC(=O)C(CCCCN)NC(=O)C(CCCCN)NC(=O)CN(CCOc2ccccc2)C(=O)CN(Cc2ccc(OC)cc2)C(=O)CN(C(=O)CN(Cc2ccc3c(c2)OCO3)C(=O)CNC(C)c2ccccc2)C(C)c2ccccc2)C(N)=O)C(=O)CN(C(=O)CN(Cc2ccc3c(c2)OCO3)C(=O)CNC(C)c2ccccc2)C(C)c2ccccc2)cc1 (stereo unspecified) (I: H-[X3][Gly(N-piperonyl)][X3][N(4-MeOBn)Gly][X9]KKMK-NH2 / II: H-[X3][Gly(N-piperonyl)][X3][N(4-MeOBn)Gly][X9]KKM; amide I:9-II:C; configuration not given here) | – | – | – | – | Active | – |
| CCC(C)CN(CC(=O)NC(CCCCN)C(=O)NC(CCCCN)C(=O)NC(CCSC)C(=O)NCCCCC(NC(=O)C(CCSC)NC(=O)C(CCCCN)NC(=O)C(CCCCN)NC(=O)CN(CC(C)CC)C(=O)CN(Cc1ccc(OC)cc1)C(=O)CN(C(=O)CN(Cc1ccc2c(c1)OCO2)C(=O)CNC(C)c1ccccc1)C(C)c1ccccc1)C(N)=O)C(=O)CN(Cc1ccc(OC)cc1)C(=O)CN(C(=O)CN(Cc1ccc2c(c1)OCO2)C(=O)CNC(C)c1ccccc1)C(C)c1ccccc1 (stereo unspecified) (I: H-[X3][Gly(N-piperonyl)][X3][N(4-MeOBn)Gly][X10]KKMK-NH2 / II: H-[X3][Gly(N-piperonyl)][X3][N(4-MeOBn)Gly][X10]KKM; amide I:9-II:C; configuration not given here) | – | – | – | – | Active | – |
| COc1ccc(CN(CC(=O)N(CC(=O)NC(CCCCN)C(=O)NC(CCCCN)C(=O)NC(CCSC)C(=O)NCCCCC(NC(=O)C(CCSC)NC(=O)C(CCCCN)NC(=O)C(CCCCN)NC(=O)CN(Cc2ccc(N)cc2)C(=O)CN(Cc2ccc(OC)cc2)C(=O)CN(C(=O)CN(Cc2ccc3c(c2)OCO3)C(=O)CNC(C)c2ccccc2)C(C)c2ccccc2)C(N)=O)Cc2ccc(N)cc2)C(=O)CN(C(=O)CN(Cc2ccc3c(c2)OCO3)C(=O)CNC(C)c2ccccc2)C(C)c2ccccc2)cc1 (stereo unspecified) (I: H-[X3][Gly(N-piperonyl)][X3][N(4-MeOBn)Gly][X11]KKMK-NH2 / II: H-[X3][Gly(N-piperonyl)][X3][N(4-MeOBn)Gly][X11]KKM; amide I:9-II:C; configuration not given here) | – | – | – | – | Active | – |
